In ChEMBL document CHEMBL5257020, “Discovery of a 9-mer Cationic Peptide (LTX-315) as a Potential First in Class Oncolytic Peptide” (J Med Chem, 2016):
Where a SMILES comes first, the peptide text is derived from it. [ ]: non-standard residue; d: D form. ξ: configuration not given here. ξDip = NC(C(=O)O)C(c1ccccc1)c1ccccc1

Legend:
[1] = tested on: Ramos; test: Cytotoxicity against human Ramos cells assessed as inhibition of cell proliferation incubated for 4 hrs by MTS assay; format: functional, cell-based
How it was run: (§1)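 Cells grown in RPMI-1640 with 2 mM L-glutamine and 10% FBS, plated, then held 24 h at 37 °C. Adherent lines washed once in FBS-free medium. Cells exposed 4 h at 37 °C, 5% CO2 in FBS-free medium to 10 concentrations (1/4 steps, 400 μM top). 1% Triton X-100 served as positive control. MTS/PMS added for 2 h, then OD 490 nm read. IC50 from semilog curves; three independent experiments, quadruplicate wells.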

[2] = tested on: Raji; test: Cytotoxicity against human Raji cells assessed as inhibition of cell proliferation incubated for 4 hrs by MTS assay; format: functional, cell-based; how it was run: as §1
[3] = Cytotoxicity against human MINO cells assessed as inhibition of cell proliferation incubated for 4 hrs by MTS assay; format: functional, cell-based; how it was run: as §1
[4] = tested on: KARPAS-299; test: Cytotoxicity against human KARPAS-299 cells assessed as inhibition of cell proliferation incubated for 4 hrs by MTS assay; format: functional, cell-based; settings: KARPAS-299, 4 h; how it was run: as §1
[5] = tested on: CCRF-CEM; test: Cytotoxicity against human CCRF-CEM cells assessed as inhibition of cell proliferation incubated for 4 hrs by MTS assay; format: functional, cell-based; how it was run: as §1
[6] = Cytotoxicity against mouse AT84 cells assessed as inhibition of cell proliferation incubated for 4 hrs by MTT assay; format: functional, cell-based; settings: AT84, 4 h
[7] = tested on: HL60/ADR; test: Cytotoxicity against human HL60/ADR cells assessed as inhibition of cell proliferation incubated for 4 hrs by MTS assay; format: functional, cell-based; how it was run: as §1
[8] = tested on: IGROV-1; test: Cytotoxicity against human IGROV-1 cells assessed as inhibition of cell proliferation incubated for 4 hrs by MTS assay; format: functional, cell-based; settings: IGROV-1, 4 h; how it was run: as §1
[9] = tested on: K562; test: Cytotoxicity in imatinib resistant human K562 cells assessed as inhibition of cell proliferation incubated for 4 hrs by MTS assay; format: functional, cell-based; settings: K562, 4 h
How it was run: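 Oncodesign panel MTS/PMS assay. Cells in RPMI-1640 + 10% FBS. After 24 h pre-plating, adherent lines washed in FBS-free medium. Cells exposed 4 h at 37 °C in FBS-free medium to 10 concentrations, 1/4 dilutions from 400 μM top. Triton X-100 (1% final) positive control. MTS/PMS added, 2 h, OD 490 nm. IC50 from semilog curves. Three independent experiments, quadruplicate wells.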

[10] = tested on: Daudi; test: Cytotoxicity against human Daudi cells assessed as inhibition of cell proliferation incubated for 4 hrs by MTS assay; format: functional, cell-based; how it was run: as §1
[11] = tested on: Toledo; test: Cytotoxicity against human Toledo cells assessed as inhibition of cell proliferation incubated for 4 hrs by MTS assay; format: functional, cell-based; how it was run: as §1
[12] = tested on: U-937; test: Cytotoxicity against human U-937 cells assessed as inhibition of cell proliferation incubated for 4 hrs by MTS assay; format: functional, cell-based; settings: U-937, 4 h; how it was run: as §1
[13] = tested on: RPMI-8226; test: Cytotoxicity against human RPMI-8226 cells assessed as inhibition of cell proliferation incubated for 4 hrs by MTS assay; format: functional, cell-based; settings: RPMI-8226, 4 h; how it was run: as §1
[14] = tested on: SH-SY5Y; test: Cytotoxicity against human SH-SY5Y cells assessed as inhibition of cell proliferation incubated for 4 hrs by MTS assay; format: functional, cell-based; how it was run: as §1
[15] = tested on: SK-N-AS; test: Cytotoxicity against human SK-N-AS cells assessed as inhibition of cell proliferation incubated for 4 hrs by MTS assay; format: functional, cell-based; how it was run: as §1
[16] = tested on: MDA-MB-435S; test: Cytotoxicity against human MDA-MB-435S cells assessed as inhibition of cell proliferation incubated for 4 hrs by MTS assay; format: functional, cell-based; how it was run: as §1
[17] = tested on: T47D; test: Cytotoxicity against human T47D cells assessed as inhibition of cell proliferation incubated for 4 hrs by MTS assay; format: functional, cell-based; how it was run: as §1
[18] = tested on: HCT-15; test: Cytotoxicity against human HCT-15 cells assessed as inhibition of cell proliferation incubated for 4 hrs by MTS assay; format: functional, cell-based; settings: HCT-15, 4 h; how it was run: as §1
[19] = tested on: HT-29; test: Cytotoxicity against human HT-29 cells assessed as inhibition of cell proliferation incubated for 4 hrs by MTS assay; format: functional, cell-based; settings: HT-29, 4 h; how it was run: as §1
[20] = Cytotoxicity against human HUVEC-C cells assessed as inhibition of cell proliferation incubated for 4 hrs by MTS assay; format: toxicity, cell-based; how it was run: as §1
[21] = tested on: 786-0; test: Cytotoxicity against human 786-0 cells assessed as inhibition of cell proliferation incubated for 4 hrs by MTS assay; format: functional, cell-based; settings: 786-0, 4 h; how it was run: as §1
[22] = tested on: A498; test: Cytotoxicity against human A498 cells assessed as inhibition of cell proliferation incubated for 4 hrs by MTS assay; format: functional, cell-based; settings: A498, 4 h; how it was run: as §1
[23] = tested on: HepG2; test: Cytotoxicity against human HepG2 cells assessed as inhibition of cell proliferation incubated for 4 hrs by MTS assay; format: functional, cell-based; settings: HepG2, 4 h; how it was run: as §1
[24] = tested on: SK-HEP1; test: Cytotoxicity against human SK-HEP1 cells assessed as inhibition of cell proliferation incubated for 4 hrs by MTS assay; format: functional, cell-based; settings: SK-HEP1, 4 h; how it was run: as §1
[25] = tested on: A549; test: Cytotoxicity against human A549 cells assessed as inhibition of cell proliferation incubated for 4 hrs by MTS assay; format: functional, cell-based; settings: A549, 4 h; how it was run: as §1
[26] = tested on: Calu-6; test: Cytotoxicity against human Calu-6 cells assessed as inhibition of cell proliferation incubated for 4 hrs by MTS assay; format: functional, cell-based; settings: Calu-6, 4 h; how it was run: as §1
[27] = Cytotoxicity against human MRC5 cells assessed as inhibition of cell proliferation incubated for 4 hrs by MTS assay; format: toxicity, cell-based; how it was run: as §1
[28] = tested on: NCI-H460; test: Cytotoxicity against human NCI-H460 cells assessed as inhibition of cell proliferation incubated for 4 hrs by MTS assay; format: functional, cell-based; settings: NCI-H460, 4 h; how it was run: as §1
[29] = tested on: OVCAR-3; test: Cytotoxicity against human OVCAR-3 cells assessed as inhibition of cell proliferation incubated for 4 hrs by MTS assay; format: functional, cell-based; settings: OVCAR-3, 4 h; how it was run: as §1
[30] = tested on: SK-OV-3; test: Cytotoxicity against human SK-OV-3 cells assessed as inhibition of cell proliferation incubated for 4 hrs by MTS assay; format: functional, cell-based; settings: SK-OV-3, 4 h; how it was run: as §1
[31] = tested on: BXPC-3; test: Cytotoxicity against human BXPC-3 cells assessed as inhibition of cell proliferation incubated for 4 hrs by MTS assay; format: functional, cell-based; settings: BXPC-3, 4 h; how it was run: as §1
[32] = tested on: PANC-1; test: Cytotoxicity against human PANC-1 cells assessed as inhibition of cell proliferation incubated for 4 hrs by MTS assay; format: functional, cell-based; settings: PANC-1, 4 h; how it was run: as §1
[33] = tested on: PC-3; test: Cytotoxicity against human PC-3 cells assessed as inhibition of cell proliferation incubated for 4 hrs by MTS assay; format: functional, cell-based; settings: PC-3, 4 h; how it was run: as §1
[34] = tested on: A-431; test: Cytotoxicity against human A-431 cells assessed as inhibition of cell proliferation incubated for 4 hrs by MTS assay; format: functional, cell-based; settings: A-431, 4 h; how it was run: as §1
[35] = tested on: Malme-3M; test: Cytotoxicity against human Malme-3M cells assessed as inhibition of cell proliferation incubated for 4 hrs by MTS assay; format: functional, cell-based; how it was run: as §1
[36] = tested on: SK-MEL-2; test: Cytotoxicity against human SK-MEL-2 cells assessed as inhibition of cell proliferation incubated for 4 hrs by MTS assay; format: functional, cell-based; settings: SK-MEL-2, 4 h; how it was run: as §1
[37] = Cytotoxicity against human Hs 445 cells assessed as inhibition of cell proliferation incubated for 4 hrs by MTS assay; format: functional, cell-based; settings: Hs 445, 4 h; how it was run: as §1
[38] = Cytotoxicity against human U-87 MG cells assessed as inhibition of cell proliferation incubated for 4 hrs by MTS assay; format: functional, cell-based, U-87MG ATCC; how it was run: as §1
[39] = tested on: COLO 205; test: Cytotoxicity against human COLO 205 cells assessed as inhibition of cell proliferation incubated for 4 hrs by MTS assay; format: functional, cell-based; settings: COLO 205, 4 h; how it was run: as §1

In the case of NCCCC[C@H](NC(=O)[C@H](Cc1c[nH]c2ccccc12)NC(=O)[C@H](CCCCN)NC(=O)[C@H](CCCCN)NC(=O)C(NC(=O)[C@H](Cc1c[nH]c2ccccc12)NC(=O)[C@H](CCCCN)NC(=O)[C@H](CCCCN)NC(=O)[C@@H](N)Cc1c[nH]c2ccccc12)C(c1ccccc1)c1ccccc1)C(N)=O (some centres undefined) (H-WKKW[ξDip]KKWK-NH2), the IC50 [1] is reported as 5.4 µM, the IC50 [2] is reported as 12.5 µM and the IC50 [3] is reported as 9.5 µM. For the same compound, the IC50 [4] was 11.6 µM, the IC50 [5] was 7.8 µM and the IC50 [6] was 21 µM. It also gave an IC50 [7] of 10.5 µM, an IC50 [8] of 19.6 µM and an IC50 [9] of 9 µM. The IC50 [10] was 8.1 µM, the IC50 [11] was 7.7 µM and the IC50 [12] was 5.3 µM. For the same compound, the IC50 [13] was 6 µM, the IC50 [14] was 12.7 µM and the IC50 [15] was 10.4 µM. It also gave an IC50 [16] of 14.1 µM, an IC50 [17] of 4.8 µM and an IC50 [18] of 12 µM. The IC50 [19] was 11 µM, the IC50 at 4 h [20] was 55.5 µM and the IC50 [21] was 19.2 µM. For the same compound, the IC50 [22] was 13.9 µM, the IC50 [23] was 20.1 µM and the IC50 [24] was 15.6 µM. It also gave an IC50 [25] of 10.4 µM, an IC50 [26] of 6.9 µM and an IC50 at 4 h [27] of 28 µM. It also gave an IC50 [28] of 9 µM, an IC50 [29] of 13.9 µM and an IC50 [30] of 18.1 µM. For the same compound, the IC50 [31] was 17.9 µM, the IC50 [32] was 17.1 µM and the IC50 [33] was 14.1 µM. It also gave an IC50 [34] of 11.7 µM, an IC50 [35] of 12.4 µM and an IC50 [36] of 18.4 µM. It also gave an IC50 [37] of 6.5 µM, an IC50 [38] of 17.3 µM and an IC50 [39] of 8.7 µM.
